# Source: ChEMBL document CHEMBL4014347, “Targeting Mycolic Acid Transport by Indole-2-carboxamides for the Treatment of Mycobacterium abscessus Infections” (J Med Chem, 2017)
# The source made the active and inactive calls. The calls are words filed in the database; no cut-off is given here.
# Key:
# [1] = test system: Mycobacteroides abscessus; experiment: Antibacterial activity against Addison's disease patient derived Mycobacterium abscessus subsp. massiliense isolate CIP108297 smooth variant after 3 to 5 days by two fold serial dilution method; type: functional
# Method in brief: (§1)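 Broth microdilution in cation-adjusted Mueller−Hinton broth per CLSI; inoculum 5 × 10^6 CFU/mL of exponential-phase bacteria; two-fold serial dilutions, solvent-only wells as control; 30 °C for 3−5 days; MIC read visually and confirmed by absorbance at 560 nm; triplicate on three independent occasions.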
# [2] = Selectivity index, ratio of IC50 for African green monkey Vero cells to MIC=<90 for Mycobacterium tuberculosis; type: toxicity; settings: read-out: Selectivity Index
# [3] = test system: Mycobacteroides abscessus; experiment: Antibacterial activity against non CF patient derived Mycobacterium abscessus subsp. abscessus isolate CIP104536 rough variant after 3 to 5 days by two fold serial dilution method; type: functional; method in brief: as §1
# [4] = Antibacterial activity against CF patient derived Mycobacterium abscessus subsp. bolletii isolate 114 smooth variant after 3 to 5 days by two fold serial dilution method; type: functional; settings: Mycobacteroides abscessus; method in brief: as §1
# [5] = test system: Mycobacteroides abscessus; experiment: Antibacterial activity against CF patient derived Mycobacterium abscessus subsp. massiliense isolate 107 smooth variant after 3 to 5 days by two fold serial dilution method; type: functional; method in brief: as §1
# [6] = test system: Mycobacteroides abscessus; experiment: Antibacterial activity against Mycobacterium abscessus CIP104536 after 3 to 5 days by two fold serial dilution method; type: functional
# Method in brief: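 Broth microdilution per CLSI in cation-adjusted Mueller–Hinton broth; exponential-phase inoculum 5 × 10^6 CFU/mL; two-fold serial dilutions from highest concentration, solvent wells as control; 30 °C for 3−5 days; MIC read visually and confirmed by absorbance at 560 nm; triplicate on three independent occasions.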
# [7] = test system: Mycobacteroides abscessus; experiment: Antibacterial activity against CF patient derived Mycobacterium abscessus subsp. abscessus isolate 3321 smooth variant after 3 to 5 days by two fold serial dilution method; type: functional; method in brief: as §1
# [8] = Antibacterial activity against CF patient derived Mycobacterium abscessus subsp. bolletii isolate 116 smooth variant after 3 to 5 days by two fold serial dilution method; type: functional; settings: Mycobacteroides abscessus; method in brief: as §1
# [9] = test system: Mycobacterium tuberculosis; experiment: Inhibition of C-terminal His-tagged Mycobacterium tuberculosis Ag85C expressed in Escherichia coli C41 (DE3) at 2.5 to 50 uM after 1 hr by resorufin butyrate-based fluorescence assay
# Method in brief: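 Purified Ag85C mycolyltransferase activity measured with the fluorescent probe resorufin butyrate; compounds tested at 2.5 to 50 μM.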
# [10] = test system: Mycobacteroides abscessus; experiment: Antibacterial activity against Addison's disease patient derived Mycobacterium abscessus subsp. massiliense isolate CIP108297 rough variant after 3 to 5 days by two fold serial dilution method; type: functional; method in brief: as §1
# [11] = test system: Mycobacteroides abscessus; experiment: Antibacterial activity against Mycobacterium abscessus CIP104536 smooth variant harboring pMV261 MAB_4508 wild type at 0.5 to 1 ug/ml after 3 days; type: functional
# Method in brief: (§2)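 M. abscessus overexpressing wild-type or A309P MAB_4508 from pMV261 plated on 7H10 agar with 10% OADC containing drug; plates incubated at 30 °C for 3 days before growth inspection.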
# [12] = test system: Mycobacteroides abscessus; experiment: Antibacterial activity against CF patient derived Mycobacterium abscessus subsp. massiliense isolate 210 rough variant after 3 to 5 days by two fold serial dilution method; type: functional; method in brief: as §1
# [13] = test system: Mycobacteroides abscessus; experiment: Antibacterial activity against CF patient derived Mycobacterium abscessus subsp. massiliense isolate 122 smooth variant after 3 to 5 days by two fold serial dilution method; type: functional; method in brief: as §1
# [14] = test system: Mycobacteroides abscessus; experiment: Antibacterial activity against non CF patient derived Mycobacterium abscessus subsp. abscessus isolate 2587 smooth variant after 3 to 5 days by two fold serial dilution method; type: functional; method in brief: as §1
# [15] = Antibacterial activity against Mycobacterium abscessus subsp. bolletii isolate CIP108541 smooth variant after 3 to 5 days by two fold serial dilution method; type: functional; settings: Mycobacteroides abscessus; method in brief: as §1
# [16] = test system: Mycobacteroides abscessus; experiment: Antibacterial activity against CF patient derived Mycobacterium abscessus subsp. abscessus isolate 1298 smooth variant after 3 to 5 days by two fold serial dilution method; type: functional; method in brief: as §1
# [17] = test system: Mycobacteroides abscessus; experiment: Antibacterial activity against CF patient derived Mycobacterium abscessus subsp. abscessus isolate 2524 rough variant after 3 to 5 days by two fold serial dilution method; type: functional; method in brief: as §1
# [18] = test system: Mycobacteroides abscessus; experiment: Antibacterial activity against CF patient derived Mycobacterium abscessus subsp. abscessus smooth variant after 3 to 5 days by two fold serial dilution method; type: functional; method in brief: as §1
# [19] = Antibacterial activity against CF patient derived Mycobacterium abscessus subsp. bolletii isolate 108 rough variant after 3 to 5 days by two fold serial dilution method; type: functional; settings: Mycobacteroides abscessus; method in brief: as §1
# [20] = test system: Mycobacteroides abscessus; experiment: Antibacterial activity against CF patient derived Mycobacterium abscessus subsp. abscessus rough variant after 3 to 5 days by two fold serial dilution method; type: functional; method in brief: as §1
# [21] = test system: Mycobacteroides abscessus; experiment: Antibacterial activity against CF patient derived Mycobacterium abscessus subsp. massiliense isolate 140 smooth variant after 3 to 5 days by two fold serial dilution method; type: functional; method in brief: as §1
# [22] = test system: Mycobacteroides abscessus; experiment: Antibacterial activity against CF patient derived Mycobacterium abscessus subsp. massiliense isolate 212 smooth variant after 3 to 5 days by two fold serial dilution method; type: functional; method in brief: as §1
# [23] = Antibacterial activity against CF patient derived Mycobacterium abscessus subsp. bolletii isolate 112 rough variant after 3 to 5 days by two fold serial dilution method; type: functional; settings: Mycobacteroides abscessus; method in brief: as §1
# [24] = test system: Mycobacteroides abscessus; experiment: Antibacterial activity against Mycobacterium abscessus CIP_PIPD1 harboring MAB_4508 g925c/A309P mutant after 3 to 5 days by two fold serial dilution method; type: functional; method in brief: as §1
# [25] = test system: Mycobacteroides abscessus; experiment: Antibacterial activity against non CF patient derived Mycobacterium abscessus subsp. abscessus isolate CIP104536 smooth variant after 3 to 5 days by two fold serial dilution method; type: functional; method in brief: as §1
# [26] = test system: Mycobacterium tuberculosis; experiment: Antibacterial activity against Mycobacterium tuberculosis by AlamarBlue assay; type: functional
# [27] = test system: Mycobacteroides abscessus; experiment: Antibacterial activity against CF patient derived Mycobacterium abscessus subsp. massiliense isolate 185 smooth variant after 3 to 5 days by two fold serial dilution method; type: functional; method in brief: as §1
# [28] = test system: Mycobacteroides abscessus; experiment: Inhibition of MmpL3 in Mycobacterium abscessus CIP104536 smooth variant assessed as reduction in trehalose dimycolate synthesis up to 6.2 ug/ml preincubated for 1 hr followed by [14C]acetic acid addition measured after 2 hrs by TLC based autoradiography analysis
# Method in brief: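 Exponential cultures in 7H9 with OADC exposed to increasing drug concentrations for 1 h at 37 °C with agitation, then labelled with 1 μCi/mL [14C]acetate (56 mCi/mmol) for 2 h; apolar lipids (TMM, TDM) run on TLC in chloroform/methanol/water 40:8:1; MAME and arabinogalactan-bound mycolates in petroleum ether/acetone 95:5; autoradiography.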
# [29] = Selectivity index, ratio of IC50 for African green monkey Vero cells to MIC for Mycobacterium abscessus CIP104536; type: toxicity; settings: read-out: Selectivity Index
# [30] = test system: Mycobacteroides abscessus; experiment: Antibacterial activity against CF patient derived Mycobacterium abscessus subsp. abscessus isolate 2069 smooth variant after 3 to 5 days by two fold serial dilution method; type: functional; method in brief: as §1
# Vero = experiment: Cytotoxicity against African green monkey Vero cells; type: cell-based; settings: Chlorocebus sabaeus
# [31] = test system: Mycobacteroides abscessus; experiment: Antibacterial activity against Mycobacterium abscessus CIP104536 smooth variant harboring pMV261 MAB_4508_A309P mutant at 0.5 to 1 ug/ml after 3 days; type: functional; method in brief: as §2
# [32] = Antibacterial activity against non CF patient derived Mycobacterium abscessus subsp. bolletii isolate 19 rough variant after 3 to 5 days by two fold serial dilution method; type: functional; settings: Mycobacteroides abscessus; method in brief: as §1
# [33] = test system: Mycobacteroides abscessus; experiment: Antibacterial activity against CF patient derived Mycobacterium abscessus subsp. massiliense isolate 100 smooth variant after 3 to 5 days by two fold serial dilution method; type: functional; method in brief: as §1
# [34] = test system: Mycobacteroides abscessus; experiment: Antibacterial activity against Mycobacterium abscessus CIP104536 smooth variant assessed as reduction in viable colony forming unit at […] after 4 days by time-kill assay; type: functional
# [35] = test system: Mycobacteroides abscessus; experiment: Antibacterial activity against non CF patient derived Mycobacterium abscessus subsp. abscessus isolate 3022 rough variant after 3 to 5 days by two fold serial dilution method; type: functional; method in brief: as §1
# [36] = test system: Mycobacteroides abscessus; experiment: Antibacterial activity against CF patient derived Mycobacterium abscessus subsp. abscessus isolate 2648 rough variant after 3 to 5 days by two fold serial dilution method; type: functional; method in brief: as §1
# [37] = Antibacterial activity against CF patient derived Mycobacterium abscessus subsp. bolletii isolate 97 smooth variant after 3 to 5 days by two fold serial dilution method; type: functional; settings: Mycobacteroides abscessus; method in brief: as §1
# [38] = test system: Mycobacteroides abscessus; experiment: Antibacterial activity against CF patient derived Mycobacterium abscessus subsp. massiliense isolate 111 smooth variant after 3 to 5 days by two fold serial dilution method; type: functional; method in brief: as §1
# [39] = Antibacterial activity against non CF patient derived Mycobacterium abscessus subsp. bolletii isolate 17 smooth variant after 3 to 5 days by two fold serial dilution method; type: functional; settings: Mycobacteroides abscessus; method in brief: as §1
# [40] = test system: Mycobacteroides abscessus; experiment: Antibacterial activity against CF patient derived Mycobacterium abscessus subsp. massiliense isolate 120 smooth variant after 3 to 5 days by two fold serial dilution method; type: functional; method in brief: as §1
# [41] = test system: Mycobacteroides abscessus; experiment: Antibacterial activity against Mycobacterium abscessus CIP_OK4-10 harboring MAB_4508 g925c/A309P mutant after 3 to 5 days by two fold serial dilution method; type: functional; method in brief: as §1
smiles,measurement,setting,value
O=C(NC1CCCCCC1)c1cc2ccc(Br)cc2[nH]1,MIC,[1],0.25 µg/mL
same,selectivity ratio,[2],≥ 2050
same,MIC,[3],0.0625 µg/mL
same,MIC,[4],0.125 µg/mL
same,MIC,[5],0.25 µg/mL
same,MIC,[6],0.125 µg/mL
same,MIC,[7],0.125 µg/mL
same,MIC,[8],1 µg/mL
same,inhibition,[9],inactive
same,MIC,[10],0.125 µg/mL
same,Activity,[11],Active
same,MIC,[12],0.125 µg/mL
same,MIC,[13],0.125 µg/mL
same,MIC,[14],0.25 µg/mL
same,MIC,[15],0.125 µg/mL
same,MIC,[16],0.125 µg/mL
same,MIC,[17],0.125 µg/mL
same,MIC,[18],0.125 µg/mL
same,MIC,[19],0.5 µg/mL
same,MIC,[20],0.125 µg/mL
same,MIC,[21],0.125 µg/mL
same,MIC,[22],0.125 µg/mL
same,MIC,[23],0.0625 µg/mL
same,MIC,[24],32 µg/mL
same,MIC,[25],0.125 µg/mL
same,MIC=<90,[26],0.0313 µg/mL
same,MIC,[27],0.125 µg/mL
same,inhibition,[28],Dose-dependent effect
same,selectivity ratio,[29],≥ 512
same,MIC,[30],0.125 µg/mL
same,IC50,Vero,≥ 64 µg/mL
same,Activity,[31],inactive
same,MIC,[32],0.125 µg/mL
same,MIC,[33],0.125 µg/mL
same,Activity,[34],Active
same,MIC,[35],0.125 µg/mL
same,MIC,[36],0.125 µg/mL
same,MIC,[37],0.25 µg/mL
same,MIC,[38],0.125 µg/mL
same,MIC,[39],0.125 µg/mL
same,MIC,[40],0.125 µg/mL
same,MIC,[41],32 µg/mL
